Laboratory results from ChEMBL document CHEMBL4265907, “Design, synthesis and pharmacological evaluation of N4,N6-disubstituted pyrimidine-4,6-diamine derivatives as potent EGFR inhibitors in non-small cell lung cancer” (Eur J Med Chem, 2018).
Calls of active or inactive are those of the source. The rule behind the calls is not given here.

Experiments:
[1] = target: Fibroblast growth factor receptor 1 (Homo sapiens) (UniProt P11362); experiment: Inhibition of N-terminal GST-tagged human FGFR1 cytoplasmic domain (398 to 822 residues) expressed in baculovirus expression system at […] using FAM-labeled peptide as substrate after 10 mins by mobility shift assay relative to control
Outline: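 Caliper mobility-shift kinase assay. Kinase in kinase base buffer was preincubated with compound for 10 min at room temperature. FAM-labelled peptide and ATP at Km were then added, and the reaction ran at 28 °C until quenched with buffer. Screening concentration was 1 µM. Percent inhibition = (max − conversion)/(max − min) × 100, with DMSO as max and a low control as min.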

[2] = target: T1, Epidermal growth factor receptor (Homo sapiens, UniProt P00533); experiment: Inhibition of N-terminal GST-tagged wild type human EGFR cytoplasmic domain (669 to 1210 residues) expressed in baculovirus expression system using FAM-labeled peptide as substrate after 10 mins by mobility shift assay
PC-9 [3] = experiment: Antiproliferative activity against human PC9 cells after 72 hrs by MTT assay; format: functional, cell-based; conditions: PC-9, 72 h
Outline: (§1)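 Cells seeded at 3000/well in growth medium with 10% FBS and left overnight. Treated in triplicate for 72 h at nine concentrations (0.458 to 30,000 nM), with DMSO-only controls. MTT (5 mg/mL) added for the last 4 h, formazan dissolved in DMSO, absorbance read at 490 nm. IC50 from non-linear sigmoidal dose-response fit.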

BEAS-2B = experiment: Cytotoxicity against human BEAS2B cells after 72 hrs by MTT assay; format: cell-based; outline: as §1
A-431 [4] = experiment: Antiproliferative activity against human A431 cells after 72 hrs by MTT assay; format: functional, cell-based; conditions: A-431, 72 h; outline: as §1
NCI-H1975 [5] = experiment: Antiproliferative activity against human NCI-H1975 cells after 72 hrs by MTT assay; format: functional, cell-based; conditions: NCI-H1975, 72 h; outline: as §1
NCI-H3255 [6] = experiment: Antiproliferative activity against human H3255 cells after 72 hrs by MTT assay; format: functional, cell-based; conditions: NCI-H3255, 72 h; outline: as §1
NCI-H1975 [7] = experiment: Induction of apoptosis in human NCI-H1975 cells assessed as late apoptotic cells at 1000 nM after 48 hrs by Annexin V-FITC/PI staining based flow cytometry (reference value: 1.91%); format: functional
[8] = AUC (0 to infinity) in Sprague-Dawley rat at 30 mg/kg, po by UPLC-MS/MS analysis; format: ADME, organism-based; parameters: dose 30 mg/kg, route oral, time infinity; conditions: in vivo
Outline: (§2)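 Four female and four male Sprague-Dawley rats, 200-220 g, fasted 12 h, then given a single oral dose of 30 mg/kg as a 0.5% CMC-Na suspension. Blood sampled at 0.083, 0.25, 0.5, 1, 2, 4, 8 and 24 h, plasma separated by centrifugation at 4000 r/min for 10 min, and analysed by UPLC–MS/MS. Parameters reported as mean ± SD, n=6.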

Mus musculus [9] = experiment: In vivo inhibition of AKT phosphorylation in tumor of BALB/C nude mouse xenografted with human PC9 cells at 15 to 30 mg/kg, ip qd administered for 19 days by immunoblot method; format: functional, organism-based
[10] = target: T1, Epidermal growth factor receptor; experiment: Inhibition of EGF-induced EGFR autophosphorylation at Y1068 residues in human H1975 cells by Western blot method; format: cell-based
Outline: (§3)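 Cell lysates prepared in protein lysis buffer and cleared at 12,000 g for 10 min at 4 °C. 50 μg protein per lane was run on a gel, transferred to PVDF and immunoblotted, with GAPDH as the loading control.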

A-431 [11] = experiment: Induction of apoptosis in human A431 cells assessed as viable cells at 500 nM after 48 hrs by Annexin V-FITC/PI staining based flow cytometry (reference value: 90.3%); format: functional; conditions: A-431, 48 h, read-out: Activity
[12] = target: T1, Epidermal growth factor receptor; experiment: Inhibition of EGFR in human HCC827 cells assessed as decrease in EGF-induced ERK1/2 phosphorylation by Western blot method; format: cell-based; outline: as §3
NCI-H1975 [13] = experiment: Cell cycle arrest in human NCI-H1975 cells assessed as accumulation at G2/M phase after 24 hrs by propidium iodide staining based flow cytometry; format: functional
Outline: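 NCI-H1975 cells (2×10^5) seeded in 6-well plates overnight, then treated 24 h at 50, 100, 250 or 500 nM; 1‰ DMSO medium as control. Cells harvested, washed in cold PBS, fixed in 70% cold ethanol at −20 °C overnight, stained with PI/RNase buffer and analysed by flow cytometry. n=3.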

NCI-H3255 [14] = experiment: Induction of apoptosis in human H3255 cells assessed as late apoptotic cells at 250 nM after 48 hrs by Annexin V-FITC/PI staining based flow cytometry (reference value: 1.77%); format: functional
NCI-H3255 [15] = experiment: Induction of apoptosis in human H3255 cells assessed as early apoptotic cells at 250 nM after 48 hrs by Annexin V-FITC/PI staining based flow cytometry (reference value: 3.22%); format: functional
[16] = target: T1, Epidermal growth factor receptor; experiment: Inhibition of EGFR in human HCC827 cells assessed as decrease in EGF-induced AKT phosphorylation by Western blot method; format: cell-based; outline: as §3
NCI-H1975 [17] = experiment: Induction of apoptosis in human NCI-H1975 cells assessed as early apoptotic cells at 1000 nM after 48 hrs by Annexin V-FITC/PI staining based flow cytometry (reference value: 2.07%); format: functional
A-431 [18] = experiment: Induction of apoptosis in human A431 cells assessed as early apoptotic cells at 250 nM after 48 hrs by Annexin V-FITC/PI staining based flow cytometry (reference value: 3.40%); format: functional
[19] = target: T1, Epidermal growth factor receptor; experiment: Inhibition of EGF-induced EGFR autophosphorylation at Y1068 residues in human HCC827 cells by Western blot method; format: cell-based; outline: as §3
PC-9 [20] = experiment: Antitumor activity against human PC9 cells xenografted in BALB/C nude mouse assessed as decrease in tumor weight at 15 to 30 mg/kg, ip qd administered for 19 days measured for 23 days; format: functional, organism-based
Outline: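 Six-week-old BALB/C-nu mice given 2×10^6 PC-9 cells subcutaneously in the right flank. At tumour size ~0.2-0.4 cm³, randomised, 5 mice/group. Dosed ip daily for 19 days at 15 or 30 mg/kg, vehicle DMSO:Span-80:ddH₂O = 2:1:50; vehicle-treated control group. Tumour volume = (W²×L)/2. Tumours weighed.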

NCI-H3255 [21] = experiment: Induction of apoptosis in human H3255 cells assessed as necrotic cells at 500 nM after 48 hrs by Annexin V-FITC/PI staining based flow cytometry (reference value: 7.06%); format: functional
Mus musculus [22] = experiment: In vivo inhibition of AKT phosphorylation in tumor of BALB/C nude mouse xenografted with human PC9 cells at 15 to 30 mg/kg, ip qd administered for 19 days by immunohistochemical analysis; format: functional, organism-based
HCC827 = experiment: Induction of apoptosis in human HCC827 cells assessed as viable cells at 500 nM after 48 hrs by Annexin V-FITC/PI staining based flow cytometry (reference value: 94.6%); format: functional; conditions: HCC827, 48 h, read-out: Activity
[23] = Half life in Sprague-Dawley rat at 30 mg/kg, po by UPLC-MS/MS analysis; format: ADME, organism-based; conditions: in vivo; outline: as §2
NCI-H3255 [24] = experiment: Induction of apoptosis in human H3255 cells assessed as viable cells at 250 nM after 48 hrs by Annexin V-FITC/PI staining based flow cytometry (reference value: 87.9%); format: functional; conditions: NCI-H3255, 48 h, read-out: Activity

T1 sequence (P00533 whole entry, the tested form may be a part): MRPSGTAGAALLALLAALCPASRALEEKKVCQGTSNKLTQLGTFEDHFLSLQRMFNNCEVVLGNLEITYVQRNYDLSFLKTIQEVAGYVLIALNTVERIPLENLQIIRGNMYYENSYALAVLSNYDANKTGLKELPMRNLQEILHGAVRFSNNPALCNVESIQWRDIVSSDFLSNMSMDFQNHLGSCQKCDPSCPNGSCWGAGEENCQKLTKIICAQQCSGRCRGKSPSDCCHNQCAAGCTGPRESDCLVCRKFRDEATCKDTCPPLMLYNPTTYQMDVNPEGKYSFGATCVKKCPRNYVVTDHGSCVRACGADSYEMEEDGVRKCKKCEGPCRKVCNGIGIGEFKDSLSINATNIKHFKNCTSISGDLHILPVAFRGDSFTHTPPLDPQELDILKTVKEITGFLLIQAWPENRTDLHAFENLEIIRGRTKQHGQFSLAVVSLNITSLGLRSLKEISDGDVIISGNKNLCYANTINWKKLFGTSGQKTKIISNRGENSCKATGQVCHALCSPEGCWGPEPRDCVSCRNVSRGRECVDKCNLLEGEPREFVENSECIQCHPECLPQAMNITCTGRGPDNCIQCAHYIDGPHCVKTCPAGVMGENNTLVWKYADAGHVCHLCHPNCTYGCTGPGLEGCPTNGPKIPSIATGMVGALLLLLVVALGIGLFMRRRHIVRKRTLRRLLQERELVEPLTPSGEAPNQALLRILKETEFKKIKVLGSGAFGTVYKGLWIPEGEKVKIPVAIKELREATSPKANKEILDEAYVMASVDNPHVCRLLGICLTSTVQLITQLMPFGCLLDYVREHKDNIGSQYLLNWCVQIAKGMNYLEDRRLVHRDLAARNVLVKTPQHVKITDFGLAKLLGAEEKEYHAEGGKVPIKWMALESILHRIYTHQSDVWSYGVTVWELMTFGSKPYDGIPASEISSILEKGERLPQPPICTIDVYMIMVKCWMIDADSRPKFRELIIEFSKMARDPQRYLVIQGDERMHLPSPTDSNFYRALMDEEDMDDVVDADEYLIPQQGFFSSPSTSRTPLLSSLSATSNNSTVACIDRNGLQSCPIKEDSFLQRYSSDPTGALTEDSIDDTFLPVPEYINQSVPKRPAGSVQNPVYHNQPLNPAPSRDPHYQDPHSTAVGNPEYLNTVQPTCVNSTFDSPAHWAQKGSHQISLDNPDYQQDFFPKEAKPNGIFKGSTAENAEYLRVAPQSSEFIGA

Structure (SMILES) | inhibition [1] [%] | IC50 [2] [µM] | IC50 (PC-9 [3]) [µM] | IC50 (BEAS-2B) [µM] | IC50 (A-431 [4]) [µM] | IC50 (NCI-H1975 [5]) [µM] | IC50 (NCI-H3255 [6]) [µM] | further results
COc1cccc(Nc2cc(NC(=O)CCCC(=O)O)ncn2)c1 | -5.5 | 0.037 | – | – | – | – | – | –
O=C(O)CCCC(=O)Nc1cc(Nc2cccc(Cl)c2)ncn1 | -8.8 | – | 2 | 18 | > 30 | > 30 | > 30 | –
CCOC(=O)c1ccc(Nc2cc(NC(=O)CCCC(=O)O)ncn2)cc1 | -5.3 | 0.048 | – | – | – | – | – | –
O=C(O)CCCC(=O)Nc1cc(N2CCOCC2)ncn1 | – | 0.053 | 0.56 | 17.9 | 0.78 | 1.16 | 5.69 | –
COc1ccc(Nc2cc(NC(=O)c3ccccc3)ncn2)cc1 | 2.8 | 0.081 | 0.66 | 18.5 | 9.46 | 11.4 | 8.88 | –
COc1cccc(Nc2cc(Nc3cc(OC)ccc3OC)ncn2)c1 | -9.3 | – | 0.45 | 21.4 | 0.74 | 0.89 | 0.86 | Activity (NCI-H1975 [7]): 18.2%; AUC(0-inf) [8]: 5820 ng·h/mL; inhibition (Mus musculus [9]): Active; inhibition [10]: Dose-dependent effect; viability at 0.5 µM (A-431 [11]): 70.7%; inhibition [12]: Dose-dependent effect; Activity (NCI-H1975 [13]): Dose-dependent effect; Activity (NCI-H3255 [14]): 3.24%; Activity (NCI-H3255 [15]): 13.3%; inhibition [16]: Dose-dependent effect; Activity (NCI-H1975 [17]): 27.8%; Activity (A-431 [18]): 10.8%; inhibition [19]: Dose-dependent effect; Activity (PC-9 [20]): Active; Activity (NCI-H3255 [21]): 4.88%; inhibition (Mus musculus [22]): Active; viability at 0.5 µM (HCC827): 61.8%; half-life [23]: 4.17 h; viability at 0.25 µM (NCI-H3255 [24]): 79.2%
